Measurements pooled from the literature.
Compare with care: the assays were run in different laboratories.
Target: Histamine H1 receptor (HRH1, Homo sapiens, UniProt P35367)

O=C1NC(=O)C(c2ccccc2)(c2ccc(OCCCN3CCCCC3)cc2)N1 (stereo not shown)
Ki (ligand displacement; radioligand; cell membranes): 6150 nM

CCCCN1CCC(COC(=O)c2ccc(N)c(OCF)c2)CC1
Ki (cell-free assay; radioligand): > 10000 nM

N#Cc1cc(Cn2c(N3CCCC3)nc3ccccc32)ccc1F
Ki (cell-free assay; radioligand): 2570 nM

CN1CCC(C2c3ccccc3CCc3ccccc32)CC1
Ki (cell-free assay; radioligand): 0.631 nM

CN(C)c1ccc(/C=C/C=C2\CCc3cc(OCc4ccc(OCCCN5CCCCC5)cc4)ccc3C2=O)cc1
Ki (ligand displacement; radioligand; cell membranes): 1370 nM

CN(C)CCOC1c2ccccc2C=Cc2ccccc21
Ki (cell-free assay; radioligand): 0.316 nM

CN(C)c1ccc(/C=C/C=C2\CCc3cc(OCCCN4CCCCC4)ccc3C2=O)cc1
Ki (ligand displacement; radioligand; cell membranes): 881 nM

CCc1nc2cc(OCCCCN3CCC(c4cccc(Cl)c4Cl)CC3)ccc2s1
Ki (ligand displacement; radioligand): 690 nM

CN1CCC(=C2c3ccccc3CCc3cccnc32)CC1
Ki (cell-free assay): 0.0631 nM

CN(C)c1ccc(/C=C/C=C2\CCc3ccc(OCc4ccc(OCCCN5CCCCC5)cc4)cc3C2=O)cc1
Ki (ligand displacement; radioligand; cell membranes): 1840 nM

CC(C)c1nc2cc(OCCCCN3CCN(c4cccc5c4OCCO5)CC3)ccc2s1
Ki (ligand displacement; radioligand): 52 nM

CN1CCN(C2c3ccccc3CCc3ccccc32)CC1
Ki (cell-free assay; radioligand): 2 nM

CN(C)c1ccc(/C=C2\CCc3ccc(OCc4ccc(OCCCN5CCCCC5)cc4)cc3C2=O)cc1
Ki (ligand displacement; radioligand; cell membranes): 4230 nM
